Results from ChEMBL document CHEMBL1129566 (J Med Chem, 1996).
≈ marks a conversion by molar mass, not a printed value.

Test system: Citrobacter freundii
Test: In vitro minimum inhibitory concentration required to produce antibacterial activity against Citrobacter freundii 902
Assay type: functional
Procedure, shortened: (§1)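 Two-fold agar dilution on Mueller-Hinton agar. Overnight broth cultures diluted in fresh broth to […]; 10⁴ CFU/spot applied by inoculating apparatus onto plates with graded drug concentrations. Incubated 18 h at 37 °C; MIC taken as the lowest concentration giving complete growth inhibition.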

| Compound | MIC [µg/mL] |
| --- | --- |
| Nc1nc(/C(=N/O)C(=O)N[C@@H]2C(=O)N3C(C(=O)O)=C(/C=C4\CCN(CC5CC5)C4=O)CS[C@H]23)cs1 | 0.12 (≈ 0.231 µM) |
| C#CCN1CC/C(=C\C2=C(C(=O)O)N3C(=O)[C@@H](NC(=O)/C(=N\O)c4csc(N)n4)[C@H]3SC2)C1=O | 0.12 (≈ 0.239 µM) |
| Nc1nc(/C(=N/O)C(=O)N[C@@H]2C(=O)N3C(C(=O)O)=C(/C=C4/CCN(C5CC5)C4=O)CS[C@H]23)cs1 | 0.5 (≈ 0.991 µM) |

Next, values leading:

| MIC [µg/mL] | Compound |
| --- | --- |
| 0.5 (≈ 0.876 µM) | COc1cccc(N2CC/C(=C\C3=C(C(=O)O)N4C(=O)[C@@H](NC(=O)/C(=N\O)c5csc(N)n5)[C@H]4SC3)C2=O)c1 |
| ≤ 0.06 | Nc1nc(/C(=N/O)C(=O)N[C@@H]2C(=O)N3C(C(=O)O)=C(/C=C4\CCN(c5ccc(O)cc5)C4=O)CS[C@H]23)cs1 |
| 2 (≈ 3.66 µM) | Nc1nc(/C(=N/O)C(=O)N[C@@H]2C(=O)N3C(C(=O)O)=C(/C=C4\CCN(Cc5nn[nH]n5)C4=O)CS[C@H]23)cs1 |

Test system: Escherichia coli
Test: In vitro minimum inhibitory concentration required to produce antibacterial activity against Escherichia coli 25922
Assay type: functional
Procedure, shortened: as §1

| Compound | MIC [µg/mL] |
| --- | --- |
| Nc1nc(/C(=N/O)C(=O)N[C@@H]2C(=O)N3C(C(=O)O)=C(/C=C4\CCN(CC5CC5)C4=O)CS[C@H]23)cs1 | 0.12 (≈ 0.231 µM) |
| C#CCN1CC/C(=C\C2=C(C(=O)O)N3C(=O)[C@@H](NC(=O)/C(=N\O)c4csc(N)n4)[C@H]3SC2)C1=O | ≤ 0.06 |
| Nc1nc(/C(=N/O)C(=O)N[C@@H]2C(=O)N3C(C(=O)O)=C(/C=C4/CCN(C5CC5)C4=O)CS[C@H]23)cs1 | 0.5 (≈ 0.991 µM) |

Continued, values first:

| MIC [µg/mL] | Compound |
| --- | --- |
| 0.5 (≈ 0.876 µM) | COc1cccc(N2CC/C(=C\C3=C(C(=O)O)N4C(=O)[C@@H](NC(=O)/C(=N\O)c5csc(N)n5)[C@H]4SC3)C2=O)c1 |
| ≤ 0.06 | Nc1nc(/C(=N/O)C(=O)N[C@@H]2C(=O)N3C(C(=O)O)=C(/C=C4\CCN(c5ccc(O)cc5)C4=O)CS[C@H]23)cs1 |
| 0.25 (≈ 0.457 µM) | Nc1nc(/C(=N/O)C(=O)N[C@@H]2C(=O)N3C(C(=O)O)=C(/C=C4\CCN(Cc5nn[nH]n5)C4=O)CS[C@H]23)cs1 |

Test system: Enterococcus faecalis
Test: In vitro minimum inhibitory concentration required to produce antibacterial activity against Enterococcus faecalis ATCC 29212
Assay type: functional
Procedure, shortened: as §1

| Compound | MIC [µg/mL] |
| --- | --- |
| Nc1nc(/C(=N/O)C(=O)N[C@@H]2C(=O)N3C(C(=O)O)=C(/C=C4\CCN(CC5CC5)C4=O)CS[C@H]23)cs1 | 1 (≈ 1.93 µM) |
| C#CCN1CC/C(=C\C2=C(C(=O)O)N3C(=O)[C@@H](NC(=O)/C(=N\O)c4csc(N)n4)[C@H]3SC2)C1=O | 1 (≈ 1.99 µM) |
| Nc1nc(/C(=N/O)C(=O)N[C@@H]2C(=O)N3C(C(=O)O)=C(/C=C4/CCN(C5CC5)C4=O)CS[C@H]23)cs1 | 16 (≈ 31.7 µM) |

Now from value to compound:

| MIC [µg/mL] | Compound |
| --- | --- |
| 0.5 (≈ 0.876 µM) | COc1cccc(N2CC/C(=C\C3=C(C(=O)O)N4C(=O)[C@@H](NC(=O)/C(=N\O)c5csc(N)n5)[C@H]4SC3)C2=O)c1 |
| 0.5 (≈ 0.898 µM) | Nc1nc(/C(=N/O)C(=O)N[C@@H]2C(=O)N3C(C(=O)O)=C(/C=C4\CCN(c5ccc(O)cc5)C4=O)CS[C@H]23)cs1 |
| 16 (≈ 29.3 µM) | Nc1nc(/C(=N/O)C(=O)N[C@@H]2C(=O)N3C(C(=O)O)=C(/C=C4\CCN(Cc5nn[nH]n5)C4=O)CS[C@H]23)cs1 |

Test system: Enterobacter cloacae
Test: In vitro minimum inhibitory concentration required to produce antibacterial activity against Enterobacter cloacae 908SSI
Assay type: functional
Procedure, shortened: as §1

| Compound | MIC [µg/mL] |
| --- | --- |
| Nc1nc(/C(=N/O)C(=O)N[C@@H]2C(=O)N3C(C(=O)O)=C(/C=C4\CCN(CC5CC5)C4=O)CS[C@H]23)cs1 | 0.25 (≈ 0.482 µM) |
| C#CCN1CC/C(=C\C2=C(C(=O)O)N3C(=O)[C@@H](NC(=O)/C(=N\O)c4csc(N)n4)[C@H]3SC2)C1=O | 1 (≈ 1.99 µM) |
| Nc1nc(/C(=N/O)C(=O)N[C@@H]2C(=O)N3C(C(=O)O)=C(/C=C4/CCN(C5CC5)C4=O)CS[C@H]23)cs1 | 1 (≈ 1.98 µM) |

Now from value to compound:

| MIC [µg/mL] | Compound |
| --- | --- |
| 1 (≈ 1.75 µM) | COc1cccc(N2CC/C(=C\C3=C(C(=O)O)N4C(=O)[C@@H](NC(=O)/C(=N\O)c5csc(N)n5)[C@H]4SC3)C2=O)c1 |
| 0.25 (≈ 0.449 µM) | Nc1nc(/C(=N/O)C(=O)N[C@@H]2C(=O)N3C(C(=O)O)=C(/C=C4\CCN(c5ccc(O)cc5)C4=O)CS[C@H]23)cs1 |
| 16 (≈ 29.3 µM) | Nc1nc(/C(=N/O)C(=O)N[C@@H]2C(=O)N3C(C(=O)O)=C(/C=C4\CCN(Cc5nn[nH]n5)C4=O)CS[C@H]23)cs1 |

Test system: Pseudomonas aeruginosa
Test: In vitro minimum inhibitory concentration required to produce antibacterial activity against Pseudomonas aeruginosa ATCC 27853
Assay type: functional
Procedure, shortened: as §1

| Compound | MIC [µg/mL] |
| --- | --- |
| Nc1nc(/C(=N/O)C(=O)N[C@@H]2C(=O)N3C(C(=O)O)=C(/C=C4\CCN(CC5CC5)C4=O)CS[C@H]23)cs1 | 16 (≈ 30.9 µM) |
| C#CCN1CC/C(=C\C2=C(C(=O)O)N3C(=O)[C@@H](NC(=O)/C(=N\O)c4csc(N)n4)[C@H]3SC2)C1=O | 8 (≈ 15.9 µM) |
| Nc1nc(/C(=N/O)C(=O)N[C@@H]2C(=O)N3C(C(=O)O)=C(/C=C4/CCN(C5CC5)C4=O)CS[C@H]23)cs1 | > 32 |

The next lines start with the values.

| MIC [µg/mL] | Compound |
| --- | --- |
| > 32 | COc1cccc(N2CC/C(=C\C3=C(C(=O)O)N4C(=O)[C@@H](NC(=O)/C(=N\O)c5csc(N)n5)[C@H]4SC3)C2=O)c1 |
| 4 (≈ 7.19 µM) | Nc1nc(/C(=N/O)C(=O)N[C@@H]2C(=O)N3C(C(=O)O)=C(/C=C4\CCN(c5ccc(O)cc5)C4=O)CS[C@H]23)cs1 |
| > 32 | Nc1nc(/C(=N/O)C(=O)N[C@@H]2C(=O)N3C(C(=O)O)=C(/C=C4\CCN(Cc5nn[nH]n5)C4=O)CS[C@H]23)cs1 |

Test system: Staphylococcus aureus
Test: In vitro minimum inhibitory concentration required to produce antibacterial activity against Staphylococcus aureus 743 MRSA
Assay type: functional
Procedure, shortened: as §1

| Compound | MIC [µg/mL] |
| --- | --- |
| Nc1nc(/C(=N/O)C(=O)N[C@@H]2C(=O)N3C(C(=O)O)=C(/C=C4\CCN(CC5CC5)C4=O)CS[C@H]23)cs1 | 16 (≈ 30.9 µM) |
| C#CCN1CC/C(=C\C2=C(C(=O)O)N3C(=O)[C@@H](NC(=O)/C(=N\O)c4csc(N)n4)[C@H]3SC2)C1=O | 4 (≈ 7.96 µM) |
| Nc1nc(/C(=N/O)C(=O)N[C@@H]2C(=O)N3C(C(=O)O)=C(/C=C4/CCN(C5CC5)C4=O)CS[C@H]23)cs1 | 16 (≈ 31.7 µM) |

Continued, values first:

| MIC [µg/mL] | Compound |
| --- | --- |
| 8 (≈ 14 µM) | COc1cccc(N2CC/C(=C\C3=C(C(=O)O)N4C(=O)[C@@H](NC(=O)/C(=N\O)c5csc(N)n5)[C@H]4SC3)C2=O)c1 |
| 4 (≈ 7.19 µM) | Nc1nc(/C(=N/O)C(=O)N[C@@H]2C(=O)N3C(C(=O)O)=C(/C=C4\CCN(c5ccc(O)cc5)C4=O)CS[C@H]23)cs1 |
| 32 (≈ 58.5 µM) | Nc1nc(/C(=N/O)C(=O)N[C@@H]2C(=O)N3C(C(=O)O)=C(/C=C4\CCN(Cc5nn[nH]n5)C4=O)CS[C@H]23)cs1 |

Test system: Staphylococcus aureus
Test: In vitro minimum inhibitory concentration required to produce antibacterial activity against Staphylococcus aureus 887MSSA
Assay type: functional
Procedure, shortened: as §1

| Compound | MIC [µg/mL] |
| --- | --- |
| Nc1nc(/C(=N/O)C(=O)N[C@@H]2C(=O)N3C(C(=O)O)=C(/C=C4\CCN(CC5CC5)C4=O)CS[C@H]23)cs1 | 1 (≈ 1.93 µM) |
| C#CCN1CC/C(=C\C2=C(C(=O)O)N3C(=O)[C@@H](NC(=O)/C(=N\O)c4csc(N)n4)[C@H]3SC2)C1=O | 1 (≈ 1.99 µM) |
| Nc1nc(/C(=N/O)C(=O)N[C@@H]2C(=O)N3C(C(=O)O)=C(/C=C4/CCN(C5CC5)C4=O)CS[C@H]23)cs1 | 1 (≈ 1.98 µM) |

The next lines start with the values.

| MIC [µg/mL] | Compound |
| --- | --- |
| 1 (≈ 1.75 µM) | COc1cccc(N2CC/C(=C\C3=C(C(=O)O)N4C(=O)[C@@H](NC(=O)/C(=N\O)c5csc(N)n5)[C@H]4SC3)C2=O)c1 |
| 0.5 (≈ 0.898 µM) | Nc1nc(/C(=N/O)C(=O)N[C@@H]2C(=O)N3C(C(=O)O)=C(/C=C4\CCN(c5ccc(O)cc5)C4=O)CS[C@H]23)cs1 |
| 8 (≈ 14.6 µM) | Nc1nc(/C(=N/O)C(=O)N[C@@H]2C(=O)N3C(C(=O)O)=C(/C=C4\CCN(Cc5nn[nH]n5)C4=O)CS[C@H]23)cs1 |

Test system: Streptococcus pneumoniae
Test: In vitro minimum inhibitory concentration required to produce antibacterial activity against Streptococcus pneumoniae 1/37(pen r)
Assay type: functional
Procedure, shortened: as §1

| Compound | MIC [µg/mL] |
| --- | --- |
| Nc1nc(/C(=N/O)C(=O)N[C@@H]2C(=O)N3C(C(=O)O)=C(/C=C4\CCN(CC5CC5)C4=O)CS[C@H]23)cs1 | 1 (≈ 1.93 µM) |
| C#CCN1CC/C(=C\C2=C(C(=O)O)N3C(=O)[C@@H](NC(=O)/C(=N\O)c4csc(N)n4)[C@H]3SC2)C1=O | 2 (≈ 3.98 µM) |
| Nc1nc(/C(=N/O)C(=O)N[C@@H]2C(=O)N3C(C(=O)O)=C(/C=C4/CCN(C5CC5)C4=O)CS[C@H]23)cs1 | 2 (≈ 3.96 µM) |

Further lines, results first:

| MIC [µg/mL] | Compound |
| --- | --- |
| 0.5 (≈ 0.876 µM) | COc1cccc(N2CC/C(=C\C3=C(C(=O)O)N4C(=O)[C@@H](NC(=O)/C(=N\O)c5csc(N)n5)[C@H]4SC3)C2=O)c1 |
| 1 (≈ 1.8 µM) | Nc1nc(/C(=N/O)C(=O)N[C@@H]2C(=O)N3C(C(=O)O)=C(/C=C4\CCN(c5ccc(O)cc5)C4=O)CS[C@H]23)cs1 |
| 2 (≈ 3.66 µM) | Nc1nc(/C(=N/O)C(=O)N[C@@H]2C(=O)N3C(C(=O)O)=C(/C=C4\CCN(Cc5nn[nH]n5)C4=O)CS[C@H]23)cs1 |

Test system: Streptococcus pneumoniae
Test: Minimum inhibitory concentration for antibacterial activity against Streptococcus pneumoniae Q19 (pen s)
Assay type: functional
Procedure, shortened: as §1

| Compound | MIC [µg/mL] |
| --- | --- |
| Nc1nc(/C(=N/O)C(=O)N[C@@H]2C(=O)N3C(C(=O)O)=C(/C=C4\CCN(CC5CC5)C4=O)CS[C@H]23)cs1 | 0.03 (≈ 0.0579 µM) |
| C#CCN1CC/C(=C\C2=C(C(=O)O)N3C(=O)[C@@H](NC(=O)/C(=N\O)c4csc(N)n4)[C@H]3SC2)C1=O | ≤ 0.06 |
| Nc1nc(/C(=N/O)C(=O)N[C@@H]2C(=O)N3C(C(=O)O)=C(/C=C4/CCN(C5CC5)C4=O)CS[C@H]23)cs1 | 0.25 (≈ 0.495 µM) |

Results, then the compound that gave them:

| MIC [µg/mL] | Compound |
| --- | --- |
| ≤ 0.06 | COc1cccc(N2CC/C(=C\C3=C(C(=O)O)N4C(=O)[C@@H](NC(=O)/C(=N\O)c5csc(N)n5)[C@H]4SC3)C2=O)c1 |
| 0.12 (≈ 0.216 µM) | Nc1nc(/C(=N/O)C(=O)N[C@@H]2C(=O)N3C(C(=O)O)=C(/C=C4\CCN(c5ccc(O)cc5)C4=O)CS[C@H]23)cs1 |
| 0.12 (≈ 0.22 µM) | Nc1nc(/C(=N/O)C(=O)N[C@@H]2C(=O)N3C(C(=O)O)=C(/C=C4\CCN(Cc5nn[nH]n5)C4=O)CS[C@H]23)cs1 |
